Activity calls are given as the source filed them. No cut-off for these calls is given here.
What was measured:
[1] = Immunosuppressive activity against C57Bl/6 mouse splenic lymphocytes assessed as concanavalin A-induced cell proliferation at > 0.002 nM incubated for 1 hr prior to concanavalin A challenge measured after 48 hrs by resazurin reduction assay relative to control; format: functional, Splenic lymphocyte; design: scale not given: the % may be the effect or the level left
In short: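 Splenocytes from male C57Bl/6 mice were plated at 1×10^6 cells/mL, 37 °C, 5% CO2. Compounds at 0.002–200 nM were added for 1 h, then cells were incubated with or without concanavalin A (0.5 µg/mL) for 48 h. Resazurin 0.01% was added for 24 h, then OD read at 570 and 600 nm and proliferation taken as the difference. Compared with ConA plus vehicle. Three animals in triplicate.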

Splenic lymphocyte = assay: Immunosuppressive activity against C57Bl/6 mouse splenic lymphocytes assessed as cell viability at 200 nM after 72 hrs by MTT assay; format: functional
In short: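 Spleens from male 18-week-old C57Bl/6 mice were teased through a strainer, washed in RPMI and resuspended in RPMI with 10% FBS. Cells were counted by trypan blue and cultured in triplicate at 37 °C for 72 h with vehicle (medium, 0.1% DMSO), 10% DMSO or compound at 200 nM. MTT was added for 2 h, formazan dissolved in DMSO and read at 570 nm. Viability taken as % of vehicle after blank subtraction. Three animals.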

Trichophyton rubrum = assay: Antifungal activity against Trichophyton rubrum ATCC 28188 assessed as growth inhibition at 10 mg/mL by bioautographic agar overlay method; format: functional, organism-based
In short: (§1)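 Samples at 10 mg/mL spotted on silica gel TLC plates, overlaid with a thin Sabouraud agar film inoculated 50:1 with fresh-culture suspension at 10^6 cells or spores/mL. Incubation time and conditions were set per fungus. Growth-free zones around spots scored qualitatively. Same plate carried DMSO 1% negative control plus amphotericin B and ketoconazol controls.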

Nakaseomyces glabratus = assay: Antifungal activity against Candida glabrata ATCC 15126 assessed as growth inhibition at 10 mg/mL by bioautographic agar overlay method; format: functional, organism-based; in short: as §1
Candida parapsilosis = assay: Antifungal activity against Candida parapsilosis ATCC 22919 assessed as growth inhibition at 10 mg/mL by bioautographic agar overlay method; format: functional, organism-based; in short: as §1
Candida albicans = assay: Antifungal activity against Candida albicans ATCC 90022 assessed as growth inhibition at 10 mg/mL by bioautographic agar overlay method; format: functional, organism-based; in short: as §1
Cryptococcus neoformans = assay: Antifungal activity against Cryptococcus neoformans ATCC 14116 assessed as growth inhibition at 10 mg/mL by bioautographic agar overlay method; format: functional, organism-based; in short: as §1
[2] = system: Trichophyton mentagrophytes; assay: Antifungal activity against Trichophyton mentagrophytes ATCC 9533 assessed as growth inhibition at 10 mg/mL by bioautographic agar overlay method; format: functional, organism-based; in short: as §1
Nannizzia gypsea = assay: Antifungal activity against Microsporum gypseum ATCC 24102 assessed as growth inhibition at 10 mg/mL by bioautographic agar overlay method; format: functional, organism-based; in short: as §1

SMILES | Activity [1] | Activity (Splenic lymphocyte) | growth inhibition (GI) (Trichophyton rubrum) | growth inhibition (GI) (Nakaseomyces glabratus) | growth inhibition (GI) (Candida parapsilosis) | growth inhibition (GI) (Candida albicans) | growth inhibition (GI) (Cryptococcus neoformans) | growth inhibition (GI) [2] | growth inhibition (GI) (Nannizzia gypsea)
O[C@H]1[C@H](O)[C@@H](n2cc(-c3ccc(-c4cn([C@H]5C=C(Br)[C@@H](O)[C@@H](O)[C@@H]5O)nn4)cc3)nn2)C=C(Br)[C@H]1O | <=30% | inactive | Active | inactive | inactive | inactive | inactive | inactive | Active
C#Cc1cccc(-c2cn([C@@H]3C=C(Br)[C@@H](O)[C@@H](O)[C@@H]3O)nn2)c1 | <=30% | inactive | inactive | inactive | Active | inactive | inactive | inactive | inactive
C#Cc1ccc(-c2cn([C@H]3C=C(Br)[C@@H](O)[C@@H](O)[C@@H]3O)nn2)cc1 | <=30% | inactive | inactive | inactive | inactive | inactive | inactive | inactive | inactive
C#Cc1cccc(-c2cn([C@H]3C=C(Br)[C@@H](O)[C@@H](O)[C@@H]3O)nn2)c1 | <=30% | inactive | inactive | inactive | inactive | inactive | inactive | inactive | inactive
O[C@H]1[C@H](O)[C@H](n2cc(-c3ccc(-c4cn([C@H]5C=C(Br)[C@@H](O)[C@@H](O)[C@@H]5O)nn4)cc3)nn2)C=C(Br)[C@H]1O (mixture of isomers) | <=30% | inactive | inactive | inactive | inactive | inactive | inactive | inactive | inactive
O[C@H]1[C@H](O)[C@H](n2cc(-c3cccc(-c4cn([C@H]5C=C(Br)[C@@H](O)[C@@H](O)[C@@H]5O)nn4)c3)nn2)C=C(Br)[C@H]1O (mixture of isomers) | <=30% | inactive | inactive | Active | inactive | inactive | inactive | Active | inactive
O[C@H]1[C@H](O)[C@H](n2cc(-c3cccc(-c4cn([C@@H]5C=C(Br)[C@@H](O)[C@@H](O)[C@@H]5O)nn4)c3)nn2)C=C(Br)[C@H]1O | <=30% | inactive | inactive | inactive | inactive | inactive | inactive | inactive | inactive
O[C@H]1[C@H](O)[C@@H](n2cc(-c3cccc(-c4cn([C@H]5C=C(Br)[C@@H](O)[C@@H](O)[C@@H]5O)nn4)c3)nn2)C=C(Br)[C@H]1O | <=30% | inactive | inactive | inactive | inactive | inactive | inactive | inactive | inactive
O[C@H]1[C@H](O)[C@H](n2cc(-c3ccc(-c4cn([C@@H]5C=C(Br)[C@@H](O)[C@@H](O)[C@@H]5O)nn4)cc3)nn2)C=C(Br)[C@H]1O | <=30% | inactive | inactive | inactive | Active | inactive | inactive | inactive | inactive
C#Cc1ccc(-c2cn([C@@H]3C=C(Br)[C@@H](O)[C@@H](O)[C@@H]3O)nn2)cc1 | <=30% | inactive | inactive | inactive | Active | inactive | inactive | inactive | inactive

Reference: ChEMBL document CHEMBL2396559, “Synthesis and preliminary biological evaluation of a compound library of triazolylcyclitols” (2013)
